Data published in paper PMC5761012 (Journal of Pharmaceutical Analysis, 2013).

Key:
[1] = tested on: human plasma proteins; assay: Human plasma protein binding by equilibrium dialysis with UPLC-MS/MS; format: in vitro ADME; conditions: for Kd at 72 h: human, human plasma (equilibrium dialysis against phosphate buffer); for maximum binding ability β: modified Scatchard equation, extract 1.2 to 60 μg/mL, human plasma, Pt 71.28 g/L
Method in brief: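 Blank human plasma was placed in 10 kDa dialysis bags (pre-soaked in pH 7.4 phosphate buffer) and dialysed at 4 °C for 72 h against buffer containing the aqueous plant extract (1.2–60 µg/mL). Inside-bag concentration gave total drug; outside gave free drug. Analysis was by UPLC–ESI-MS/MS after methanol/formic acid protein precipitation, with matrix-specific 1/x² weighted calibration. Parameters came from a modified Scatchard fit using Pt 71.28 g/L (Lowry) and plasma water 99.25%.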

[2] = Analyte stability in human plasma and phosphate buffer; format: in vitro ADME; conditions: for time stable at ambient temperature / reduction of the concentration after three freeze–thaw cycles: QC samples; for time stable at ambient temperature: human plasma and phosphate buffer, three concentration levels; for reduction of the concentration after three freeze–thaw cycles: −20 °C to room temperature; for time stable in auto-sampler conditions: processed QC samples, 15 °C
Method in brief: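 Processed QC samples in human plasma and pH 7.4 phosphate buffer were tested at three concentration levels, three replicates each. Conditions were 6 h at ambient temperature, or three freeze (−20 °C)/thaw (room temperature) cycles followed by 24 h at 15 °C in the auto-sampler. Separately, samples were held 96 h at 4 °C. Mean UPLC–ESI-MS/MS concentrations were compared with freshly prepared QC samples.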

| Compound | Kd at 72 h [1] [µM] | maximum binding ability β [1] [µmol/g] | time stable at ambient temperature [2] | reduction of the concentration after three freeze–thaw cycles [2] [%] | time stable in auto-sampler conditions [2] [h] |
| --- | --- | --- | --- | --- | --- |
| O=c1cc(-c2ccc(O)c(O)c2)oc2c([C@@H]3O[C@H](CO)[C@@H](O)[C@H](O)[C@H]3O)c(O)cc(O)c12 [orientin] | 26.6 | 2.685 | at least 6 h | < 10 | ≥ 24 |
| C[C@@H]1O[C@@H](Oc2c(-c3ccc(O)c(O)c3)oc3cc(O)cc(O)c3c2=O)[C@H](O)[C@H](O)[C@H]1O [quercitrin] | 5.29 | 0.6420 | at least 6 h | < 10 | ≥ 24 |
| O=c1cc(-c2ccc(O)cc2)oc2c([C@@H]3O[C@H](CO)[C@@H](O)[C@H](O)[C@H]3O)c(O)cc(O)c12 [vitexin] | 19.7 | 1.650 | at least 6 h | < 10 | ≥ 24 |
